From PubChem BioAssay
Hits are enriched below; roughly 3.3% of the tested compounds scored in any of these assays.
Myeloid diff 2 – induction of myeloid progenitor differentiation, primary screen, cell-based, flow cytometry, MLPCN library; ER-HoxA9 myeloid progenitors, lysozyme-GFP differentiation; 360,000 compounds, 1% hits; calls only at 10 µM;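 active means normalized GFP-positive differentiation at or above the plate's own cutoff, the solvent-only control mean plus 3 SD; inconclusive means no clear call, values can overlap the other calls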;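 further: cells exposed to compound for four days before flow analysis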
ATG4B inhibitor – ATG4B protease inhibitors, primary screen, biochemical, fluorescence, uHTS | Cysteine protease ATG4B (Homo sapiens), Q9Y4P1 | ATG4B cleavage of LC3-PLA2, NBD-HPC fluorescence, 1 h | inhibition, % at 8.33 µM | 340,000 compounds, 0.51% hits; in the data active means inhibition above about 40%
Target sequence (Q9Y4P1 whole entry, looked up): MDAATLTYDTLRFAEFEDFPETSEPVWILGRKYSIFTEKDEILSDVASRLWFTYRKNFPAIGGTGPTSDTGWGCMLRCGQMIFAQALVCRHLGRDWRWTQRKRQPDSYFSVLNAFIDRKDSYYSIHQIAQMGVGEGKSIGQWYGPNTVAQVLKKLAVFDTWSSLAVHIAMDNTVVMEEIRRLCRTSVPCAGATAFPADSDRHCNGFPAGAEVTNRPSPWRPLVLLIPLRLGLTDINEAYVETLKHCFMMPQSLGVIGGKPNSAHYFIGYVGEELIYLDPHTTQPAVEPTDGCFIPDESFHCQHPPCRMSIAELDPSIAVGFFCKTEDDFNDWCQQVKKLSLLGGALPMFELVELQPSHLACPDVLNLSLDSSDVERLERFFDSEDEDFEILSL
Arr AP2 block – inhibitors of beta-arrestin/AP2 binding, primary screen, biochemical, GPCR trafficking, flow cytometry. 340,000 compounds, 0.31% hits. inhibition, % at 10 µM. beta-arrestin 1 C-terminal peptide binding to AP2 beta2-adaptin appendage (human). FITC-arrestin peptide / GST-AP2 beads; AP2 beta2 appendage carries R879A mutation;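 active means inhibition above a set limit, near 3 SD of compounds lacking own fluorescence, cut at about 54% in these data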
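system = GST-tagged AP2 beta2-adaptin appendage (R879A) on 4 µm glutathione beads | reagent = FITC-labelled arrestin peptide probe, 50 nM final | schedule = compound with beads 12 min RT, then probe 1 h RT | signal = HyperCyt-sampled flow cytometry, FL1 channel, ex 488/em 535 nm | read-out = percent response from loss of bead-bound FITC fluorescence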
ABCB6 inh 2 – ABCB6 transporter inhibitors, primary screen, K562-ABCB6 cells, flow cytometry, MLPCN library; 360,000 compounds, 0.19% hits; K562-ABCB6 porphyrin accumulation, 1 h; hits give low values; fluorescence ratio to DMSO, % at 10 µM; AID 602162, 2011;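 active means fluorescence ratio to DMSO below 75%, the collection mean minus 3 SD; inconclusive means too few cells collected in the well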;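 further: signal is porphyrin accumulated inside mitochondria; lower ratio means ABCB6 inhibition with less porphyrin fluorescence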
Granule exo inh – LAMP-1 surface exposure blockers, TALL-104 cells – cell-based, flow cytometry, MLPCN library, primary screen; TALL-104 LAMP-1 surface exposure; cells stimulated with thapsigargin and PMA; inhibition, % at 10 µM; 360,000 compounds, 0.66% hits; AID 651702, 2012;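 active means inhibition above about 55%, limit read from the data; inconclusive means no clear call, values can overlap the other calls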
CendR NRP1 mod – modulators of CendR peptide binding to NRP-1, primary screen, biochemical, fluorescence polarization, uHTS; Neuropilin-1 (Homo sapiens), O14786; 360,000 compounds, 0.85% hits; FAM-RPARPAR peptide binding to NRP-1; inhibition, % at 25 µM; AID 602438, 2012;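 active means inhibition or corrected inhibition above about 18%, plus a signal ratio from 0.5 to 1.5, limit read from the data, passing the limit was not always enough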
Granule exo CP1 – inhibitors of lytic granule exocytosis, confirmation, TALL-104 cells, flow cytometry, Cherry Pick01 | AID 651954, 2012 | inhibition, % at 10 µM | shares compounds with Granule exo inh | 1,500 compounds, 11% hits | LAMP-1 externalization; stimulated with PMA plus thapsigargin; in the data active means inhibition above about 60%
A number is an active result; – = inactive; ? = inconclusive; · = no result given; ! = not confirmed by another sample.

SMILES | Myeloid diff 2 | ATG4B inhibitor | Arr AP2 block | ABCB6 inh 2 | Granule exo inh | CendR NRP1 mod | Granule exo CP1
Cc1cccc(C)c1OCc1nnc(SCC(=O)Nc2nccs2)o1 | – | – | – | – | – | – | ·
COc1ccc(OC)c(CN2C(=O)c3ccccc3C2c2nnnn2C2CCCC2)c1 (centres undefined) | – | · | · | – | – | – | ·
Cc1nc(NCc2ccccc2)c2cc[nH]c2n1 | – | – | – | – | – | – | ·
O=C(Nc1nc(-c2ccccc2)cs1)c1ccc2c(=O)n3c(nc2c1)CCCCC3 | – | – | – | – | 97 | – | 68
CC(NCc1cc(Br)ccc1OCC(N)=O)C12CC3CC(CC(C3)C1)C2 (centres undefined) | – | – | – | – | 58.6 | – | –
O=C(CCNS(=O)(=O)c1ccc(Br)cc1)NCc1ccc(F)cc1 | – | – | – | – | – | – | ·
CCc1nnc(NS(=O)(=O)c2ccc(NC(=O)c3ccccc3)cc2)s1 | – | – | – | – | – | – | ·
Cc1sc2nc(CSc3ccccc3)nc(N3CCN(C)CC3)c2c1C | – | – | – | – | – | – | ·
COc1ccccc1-c1nnc(SCC(=O)O)n1C | – | – | – | – | – | – | ·
Cc1cc(Nc2ccc(Cl)cc2)n(-c2ccccc2)n1 | – | – | – | – | – | – | ·
CC(=O)N1CCN(S(=O)(=O)c2cccc(C(=O)NCCC3=CCCCC3)c2)CC1 | – | – | – | – | 67 | – | –
CN(Cc1ccccc1OCCO)CC1CCCN(CCc2ccc(Cl)cc2)C1 (centres undefined) | – | – | – | – | 57.9 | – | –
COc1ccc(CNC(=O)C(c2ccc(C)o2)N(Cc2cccs2)C(=O)Cc2cccs2)cc1 (centres undefined) | – | – | – | – | 77 | – | –
CCCC(=O)c1c(NC(C)C)cc(C)oc1=O | – | – | – | – | – | – | ·
CC(c1ccco1)N(C(=O)c1cccc(S(=O)(=O)N(C)C)c1)c1ccccn1 (centres undefined) | – | – | – | – | – | – | ·
CCc1ccccc1NC(=O)CN(c1ccc(OC)cc1OC)S(=O)(=O)c1ccccc1 | – | – | – | – | 70 | – | –
CCOc1ccc(C(=O)NC2CCN(CC(=O)NCc3ccccc3)CC2)cc1 | – | – | – | – | – | – | ·
CCN(CC(=O)NCc1cccs1)C(=O)c1cccc(S(=O)(=O)N2CCc3ccccc32)c1 | – | – | – | – | 64.9 | – | –
Cc1ccc2nc(-c3ccc(NC(=S)NC4CC(C)(C)NC(C)(C)C4)cc3)sc2c1 | · | – | – | – | 88 | – | 98
O=c1c2c3c(sc2nc(N2CCNCC2)n1CCc1ccccc1)CCCCC3 | – | – | – | – | 59.6 | – | –
COc1ccc2c(c1)[nH]c1c(N3CCSCC3)ncnc12 | – | – | – | – | – | – | ·
COc1ccc(N(CC(=O)NCCSc2ccccn2)S(=O)(=O)c2ccccc2)c(OC)c1 | – | – | – | – | 65 | – | 101
Cc1ccc(CNC(=O)Cn2c(=O)c3sccc3n(Cc3ccc([N+](=O)[O-])cc3)c2=O)cc1 | – | – | – | – | – | – | ·
COc1ccc(C2CC(=O)C(C=NCCO)=C(O)C2)cc1 (centres undefined) | – | – | – | – | – | – | ·
O=C(O)c1ccc(Cl)c(S(=O)(=O)N(Cc2ccccc2)c2ccccc2)c1 | – | – | – | – | 63 | – | –
SMILES | Myeloid diff 2 | ATG4B inhibitor | Arr AP2 block | ABCB6 inh 2 | Granule exo inh | CendR NRP1 mod | Granule exo CP1
CCN1CCN(Cc2ccc(NC(=O)c3cc(NC(=O)C(=O)c4c[nH]c5ccccc45)cc(OC)c3)cc2C(F)(F)F)CC1 | ? | – | – | – | 56! | – | 86
COc1ccc(C(=O)CCN2CCCC(C)C2)cc1 (centres undefined) | – | – | – | – | 70.6 | – | –
Cc1oc(-c2ccc(Cl)cc2)nc1CS(=O)CC(=O)NCCN1CCCC1 (centres undefined) | – | – | – | – | 56 | – | –
C=CCn1c2ccccc2c2nnc(SCCCn3c(=O)[nH]c4ccccc43)nc21 | – | – | – | – | 67 | – | –
CCN(CC)CCSc1nnc2c3ccccc3n(CCc3ccccc3)c2n1 | – | – | – | – | 60 | – | –
Cc1cc(C)c2sc(N(CCCN(C)C)C(=O)c3ccc(S(=O)(=O)N4CCCc5ccccc54)cc3)nc2c1 | – | – | – | – | 58 | – | –
CN(C)S(=O)(=O)c1ccc(C(=O)N2CC(=O)Nc3ccc(F)cc3C2c2ccc(F)cc2)cc1 (centres undefined) | – | – | – | – | – | – | ·
CCN(Cc1cccc(OC)c1)CC1CCCN(CCc2cccc(OC)c2)C1 (centres undefined) | – | – | – | – | 70.8 | – | –
O=S(=O)(c1ccccc1)N1CCN(Cc2cccc(Cl)c2)CC1 | – | – | – | – | – | – | ·
CC1CCN(CC(=O)Nc2ccccc2C(=O)c2ccccc2)CC1 | – | – | – | – | – | – | ·
CN1CCC(=O)N(CCSc2ccccc2)CC1 | – | – | – | – | – | – | ·
COc1ccc(CN(C)CC2CCCN(CCc3ccccc3C)C2)cc1O (centres undefined) | – | – | – | – | – | – | ·
COCc1cc(C)nc(SCc2ccc(Cl)cc2)c1C#N | – | – | – | – | 69.2 | – | –
O=C(NCc1ccc(OC(F)(F)F)cc1)C12CN(Cc3ccccc3)CC1C(c1cccc([N+](=O)[O-])c1)=NO2 (centres undefined) | – | – | – | – | – | – | ·
COc1ccc(CC(CN)c2ccccc2)cc1 (centres undefined) | – | – | – | – | 58 | – | –
CCN(Cc1ccc(O)cc1)CC1CCCN(CCc2cccc(F)c2)C1 (centres undefined) | – | – | – | – | 67.2 | – | –
COc1cc(C=Cc2nnc3c4ccccc4cnn23)cc(OC)c1OC | – | · | · | – | – | – | ·
COc1ccc(OC)c(N(CC(=O)NCCSCc2ccco2)S(=O)(=O)c2ccccc2)c1 | – | – | – | – | 85 | – | –
O=C(CN1CCN(C(c2ccccc2)c2ccccc2)CC1)N1CCN(c2ccccc2)CC1 | – | – | – | – | 71.1 | – | –
Cc1ccc(-c2cc(C(=O)Nc3ccccc3C)c3ccccc3n2)o1 | – | – | – | – | 82.5 | – | –
